Numbering of substitutions follows the chain as printed. Several values for one entry are separate records, joined by “and”; a condition that tells them apart may be missing. Equal values may be shown once.

Test [1] has as its target T1, recombinant GAC (residues 128-603) (Mus musculus, UniProt D3Z7P3).
T1 sequence (D3Z7P3 128-603 isoform D3Z7P3-2): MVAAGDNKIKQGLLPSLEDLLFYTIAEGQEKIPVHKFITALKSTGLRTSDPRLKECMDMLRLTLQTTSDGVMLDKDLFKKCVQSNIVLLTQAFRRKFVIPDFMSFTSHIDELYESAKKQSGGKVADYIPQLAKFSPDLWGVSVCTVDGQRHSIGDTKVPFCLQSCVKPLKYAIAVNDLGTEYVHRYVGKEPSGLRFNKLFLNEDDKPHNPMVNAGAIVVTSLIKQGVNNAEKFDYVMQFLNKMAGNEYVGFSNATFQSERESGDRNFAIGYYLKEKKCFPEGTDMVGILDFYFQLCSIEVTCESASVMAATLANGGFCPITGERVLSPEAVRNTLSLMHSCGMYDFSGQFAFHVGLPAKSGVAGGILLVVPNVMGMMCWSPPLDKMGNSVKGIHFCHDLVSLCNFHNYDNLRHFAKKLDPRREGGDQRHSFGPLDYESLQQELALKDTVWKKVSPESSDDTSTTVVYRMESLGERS
Nature of the test: Recombinant GAC two-step glutaminase assay. Particulars: for inhibition of phosphate-activated enzyme: GAC activated by inorganic phosphate before inhibitor. The test is classed as biochemical.

A further test has as its system MDA-MB-231 cells. Nature of the test: MDA-MB-231 cell proliferation assay. The test is classed as cell-based, human.
The target in test [2] is T2, full-length wild-type GAC (Δ72 GAC) (Mus musculus, UniProt D3Z7P3).
T2 sequence (D3Z7P3 72-603 isoform D3Z7P3-2): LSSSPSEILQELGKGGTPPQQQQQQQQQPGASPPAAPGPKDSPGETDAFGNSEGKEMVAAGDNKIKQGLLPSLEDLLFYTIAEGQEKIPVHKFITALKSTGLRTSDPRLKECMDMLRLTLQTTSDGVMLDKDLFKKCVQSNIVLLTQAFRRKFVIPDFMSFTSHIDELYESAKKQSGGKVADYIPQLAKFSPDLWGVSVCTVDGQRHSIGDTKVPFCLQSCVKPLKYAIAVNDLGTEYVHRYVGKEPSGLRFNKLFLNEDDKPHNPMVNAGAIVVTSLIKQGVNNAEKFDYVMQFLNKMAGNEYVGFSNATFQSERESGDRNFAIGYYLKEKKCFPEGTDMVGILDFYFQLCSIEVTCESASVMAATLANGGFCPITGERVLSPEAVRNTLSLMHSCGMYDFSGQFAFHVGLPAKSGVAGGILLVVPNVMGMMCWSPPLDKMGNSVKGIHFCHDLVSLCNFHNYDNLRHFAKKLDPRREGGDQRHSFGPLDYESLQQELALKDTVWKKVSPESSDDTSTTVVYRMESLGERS
Put plainly: Recombinant protein assay with full-length wild-type GAC. It counts as biochemical. An outline of the steps: (§1)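 Mouse GAC residues 72-603 in pET28a, wild type or site-directed mutant. Inhibitor in DMSO mixed with 50 nM enzyme and 21 mM glutamine in pH 8.6 Tris-acetate, then inorganic phosphate (136 mM) added; 10 min at 37°C; acid quench. Glutamate read by glutamate dehydrogenase/NAD coupling, A340 after 45 min room temperature against NAD-free blank; duplicates. IC50 from fixed-slope inhibitor curve fit.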

Another test concerns the target T3, R539L GAC mutant (Mus musculus, UniProt D3Z7P3, R539L).
T3 sequence (D3Z7P3 72-603 isoform D3Z7P3-2 R539L): T2 sequence (D3Z7P3 72-603 isoform D3Z7P3-2) with R468L
Put plainly: Recombinant protein assay with R539L GAC mutant. The test is classed as biochemical. Particulars: concentrations up to 50 μM. An outline of the steps: as §1

In the next test the target is T4, F532L GAC mutant (Mus musculus, UniProt D3Z7P3, F532L).
T4 sequence (D3Z7P3 72-603 isoform D3Z7P3-2 F532L): T2 sequence (D3Z7P3 72-603 isoform D3Z7P3-2) with F461L
Put plainly: Recombinant protein assay with F532L GAC mutant. Particulars: concentrations up to 50 μM. The test is classed as biochemical. An outline of the steps:
as §1

Broadly, the IC50 is the concentration needed to halve the response being measured. As for `O=C(Cc1ccccc1)Nc1nnc(CCSCCc2nnc(NC(=O)Cc3ccccc3)s2)s1` [BPTES, reference compound], the “inhibition of phosphate-activated enzyme” value in test [1] is “able to do so”. In the test on MDA-MB-231 cells (MDA-MB-231 cell proliferation), this compound came in with an IC50 of 3 µM.

One may read the inhibition as the percentage by which the read-out fell short of the control. On to `CN(C)c1ccc(C2Nc3ccc4ccccc4c3C3=C2C(=O)CC(C)(C)C3)cc1Br` (centres unmarked) [compound 968, 5-(3-bromo-4-(dimethylamino)phenyl)-2,2-dimethyl-2,3,5,6-tetrahydrobenzo[a]phenanthridin-4(1H)-one], for which, in test [1], the inhibition at 10 µM was determined as 21 ± 5%, the inhibition at 25 µM was found to be 94 ± 1%, the inhibition at 50 µM amounted to 95 ± 1% and the “inhibition of phosphate-activated enzyme” value is “unable to inhibit the phosphate-activated enzyme”. Also, the IC50 in test [1] (IC50, GAC 50 nM, glutamine 21 mM, phosphate 136 mM, 10 min, fixed slope inhibitor model, shorter GAC construct) is 9.3 µM and ~10 µM. In addition, the IC50 in test [2] is 19 µM. The inhibition of mutant entry at R539L GAC mutant is given as “detectable inhibition was not observed”. Also, on F532L GAC mutant, the inhibition of mutant entry is recorded as “detectable inhibition was not observed”. Also, half-maximal inhibition in the test on MDA-MB-231 cells (Homo sapiens, MDA-MB-231) (IC50) required 4.2 µM.

The values above are taken from publication PMC3620022 (Molecular cancer therapeutics, 2012).
